Experimental data gathered from unrelated publications.
Lines come from different studies, so protocols differ. pIC50: −log10 of the molar value.
Cell line: A549
Observed: cell growth or viability

SMILES | method | time | pIC50
COc1ccccc1/C=C/CNCC(O)COc1ccc2ccccc2c1 (centres unmarked) | CCK-8 | 72 h | 4.77
COc1ccc2c(c1)/C(=N/NC(=O)c1cc3ccccc3[nH]1)C(=O)N2C | – | – | 5.71
COc1c2c(cc3c1OCO3)[C@]13C=C[C@H](OC)C[C@H]1N(C2)C[C@H]3OC(=O)c1cccc(C)c1 | WST-1 | – | < 5.00
CCNC(=O)NNC(=O)c1ccc(Nc2nccc(-c3ccc(Cl)cc3)n2)cc1 | MTT | 24 h | < 4.40
CCCCCCCCCCCC(=O)Oc1c(C)c(O)c(C(=O)/C=C/c2ccccc2)c(OC)c1C | SRB | 72 h | < 4.30
CN1C(=O)/C(=N\NC(=O)c2cc3ccccc3[nH]2)c2cc(Cl)ccc21 | – | – | 5.67
O=C1NCCc2[nH]c(-c3ccncc3)cc21 | – | – | < 5.00
C=CC(=O)Nc1cc(Nc2nc(N3CCc4sccc4C3)c3cccnc3n2)c(OC)cc1N1CCN(CCO)CC1 | MTT | – | 5.27
O=C(N/N=C/c1cccn1CCN1CCCC1)Nc1cc2c(Nc3ccc(F)c(Cl)c3)ncnc2cc1O[C@H]1CCOC1 | MTT | 72 h | 5.62
COc1ccc(NC(=O)Nc2ccc(OCc3nccc(OCC(F)(F)F)c3C)cc2)cc1 | MTT | 72 h | 4.90
Oc1ncnc2cc(Nc3nc(-c4ccccc4)cs3)ccc12 | MTT | – | 4.61
CS(=O)(=O)c1ccc(-n2cc(C=N/N=c3\[nH]c(-c4ccc(Br)cc4)cs3)c(-c3ccc([N+](=O)[O-])cc3)n2)cc1 | MTT | 48 h | 4.55
O=C(Nc1nnnn1C1CCCCC1)c1ccc2ccccc2c1 | – | 48 h | 5.95
Nc1ccc(Cl)c[n+]1[Pt-2]([Cl])([Cl])[n+]1cc(Cl)ccc1N | MTT | 24 h | 5.07
Cc1ccc(C)n1-c1ccc(-c2nnc(-c3ccccc3Cl)[nH]2)cc1 | MTT | 72 h | 3.64
CCn1c(-c2nnc(NC(=O)c3cc4c([nH]c5ccccc54)c(-c4ccc(OC)cc4)n3)s2)cc2ccccc21 | MTT | 72 h | 4.85
COc1cccc2c1C(=O)c1c(O)c3c(c(O)c1C2=O)C[C@@](O)(C(=O)CO)C[C@@H]3O[C@H]1C[C@H](N)[C@H](O)[C@H](C)O1 | – | 48 h | 6.25
Cn1c(=O)c2c(ncn2Cc2nnc(SCC(=O)Nc3ccccc3)n2-c2ccccc2)n(C)c1=O | MTT | – | 3.84
CC1=C(O)C(=O)C=C2C1=CC=C1[C@@]2(C)CC[C@@]2(C)[C@@H]3C[C@](C)(C(=O)OCCCn4ccc5ccccc54)CC[C@]3(C)CC[C@]12C | MTT | 48 h | < 4.00
COc1ccccc1/C=C/CNCC(O)COc1cccc2[nH]c3ccccc3c12 (centres unmarked) | CCK-8 | 72 h | 5.10
COc1ccc(/C=C2\SC(=S)N(CC(=O)Nc3ccccc3)C2=O)cc1 | MTT | – | 4.59

SMILES | method | time | pIC50
COCCCOc1ccnc(COc2ccc(NC(=O)Nc3cccc(C(F)(F)F)c3)cc2)c1C | MTT | 72 h | 5.36
C=C(Cl)C(=O)Nc1cc(Nc2nc(N3CCSCC3)c3sccc3n2)c(OC)cc1N(C)CCN(C)C | MTT | – | 7.01
CN1CCN(CCCn2cccc2/C=N/NC(=O)Nc2cc3c(Nc4ccc(F)c(Cl)c4)ncnc3cc2O[C@H]2CCOC2)CC1 | MTT | 72 h | 5.39
O=[N+]([O-])c1ccc(-c2csc(Nc3ccc4c(O)ncnc4c3)n2)cc1 | MTT | – | 4.75
COc1c(C)cnc(COc2ccc(NC(=O)Nc3ccc(Cl)c(C(F)(F)F)c3)cc2)c1C | MTT | 72 h | 5.18
CCCCNC(=O)NNC(=O)c1cccc(Nc2nccc(-c3ccncc3)n2)c1 | MTT | 24 h | 4.51
Cc1cc(C)n(-c2nc(NN=Cc3c[nH]c4ccccc34)nc(Nc3ccc(Br)cc3)n2)n1 | SRB | 72 h | 5.21
COc1cc2ncnc(Nc3ccc(F)c(Cl)c3)c2cc1NC(=O)N/N=C/CN1CCOCC1 | MTT | 72 h | 5.17
C=C(Cl)C(=O)Nc1cc(Nc2nc(N3CCOCC3)c3sccc3n2)c(OC)cc1N(C)CCN(C)C | MTT | – | 6.97
COc1cc2ncnc(Nc3ccc(F)c(Cl)c3)c2cc1NC(=O)N/N=C/c1cccn1CCCN(C)C | MTT | 72 h | 5.70
COc1ccccc1/C=C/CNCC(O)COc1cccc2ccccc12 (centres unmarked) | CCK-8 | 72 h | 4.77
Cc1ccc(-c2nn(-c3ccc(S(C)(=O)=O)cc3)cc2/C=N\N=c2/[nH]c(-c3ccc([N+](=O)[O-])cc3)cs2)cc1 | MTT | 48 h | 4.24
O=C(NC(=S)NCc1ccc(CNC(=S)NC(=O)c2ccc3ccccc3c2)cc1)c1ccc2ccccc2c1 | – | 48 h | 5.55
C=CC(=O)Nc1cc(Nc2nc(N3CCc4sccc4C3)c3sccc3n2)c(OC)cc1N1CCN(C)CC1 | MTT | – | 5.71
COc1ccccc1/C=C/CNCC(O)COc1cccc2ncccc12 (centres unmarked) | CCK-8 | 72 h | 4.55
COc1cccc2c1C(=O)c1c(O)c3c(c(O)c1C2=O)C[C@@](O)(C(=O)CO)C[C@@H]3O[C@H]1C[C@H](N)[C@H](O)[C@H](C)O1 | MTT | 48 h | 5.30
COc1cc(N(C)CCN(C)C)c(NC(=O)/C=C/C(C)C)cc1Nc1nc(Nc2cnn(C)c2)c2sccc2n1 | MTT | – | 6.36
CN(C)c1ccc2cc(C(=O)N[C@@H](CCCNC(=N)CCl)C(=O)NCc3ccccc3)ccc2c1 | – | 48 h | 5.01
CN(C)CCn1cccc1/C=N/NC(=O)Nc1cc2c(Nc3ccc(F)c(Cl)c3)ncnc2cc1O[C@H]1CCOC1 | MTT | 72 h | 5.74
CC1=C(O)C(=O)C=C2C1=CC=C1[C@@]2(C)CC[C@@]2(C)[C@@H]3C[C@](C)(C(=O)OCCCBr)CC[C@]3(C)CC[C@]12C | MTT | 48 h | 5.31
